Laboratory results as given in ChEMBL document CHEMBL5653631, “A Potent and Selective ULK1 Inhibitor Suppresses Autophagy and Sensitizes Cancer Cells to Nutrient Stress” (iScience, 2018).

What was measured:
[1] = target: T1, Serine/threonine-protein kinase Sgk2 (Homo sapiens) (UniProt Q9HBY8); test: Inhibition of human recombinant SGK2 at 40 nM related to control ULK1
T1 sequence (whole entry): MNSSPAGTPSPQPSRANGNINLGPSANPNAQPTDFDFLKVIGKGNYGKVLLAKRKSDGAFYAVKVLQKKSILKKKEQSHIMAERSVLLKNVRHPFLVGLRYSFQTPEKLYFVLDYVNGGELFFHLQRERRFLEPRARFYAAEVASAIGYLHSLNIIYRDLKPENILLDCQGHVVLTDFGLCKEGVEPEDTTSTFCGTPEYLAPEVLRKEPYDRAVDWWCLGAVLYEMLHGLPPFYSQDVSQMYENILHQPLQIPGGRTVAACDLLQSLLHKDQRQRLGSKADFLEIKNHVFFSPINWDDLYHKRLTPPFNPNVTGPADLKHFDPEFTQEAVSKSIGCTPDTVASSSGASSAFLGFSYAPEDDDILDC

[2] = target: T2, SNF-related serine/threonine-protein kinase (Homo sapiens) (UniProt Q9NRH2); test: Inhibition of human recombinant SNRK at 40 nM related to control ULK1
T2 sequence (whole entry): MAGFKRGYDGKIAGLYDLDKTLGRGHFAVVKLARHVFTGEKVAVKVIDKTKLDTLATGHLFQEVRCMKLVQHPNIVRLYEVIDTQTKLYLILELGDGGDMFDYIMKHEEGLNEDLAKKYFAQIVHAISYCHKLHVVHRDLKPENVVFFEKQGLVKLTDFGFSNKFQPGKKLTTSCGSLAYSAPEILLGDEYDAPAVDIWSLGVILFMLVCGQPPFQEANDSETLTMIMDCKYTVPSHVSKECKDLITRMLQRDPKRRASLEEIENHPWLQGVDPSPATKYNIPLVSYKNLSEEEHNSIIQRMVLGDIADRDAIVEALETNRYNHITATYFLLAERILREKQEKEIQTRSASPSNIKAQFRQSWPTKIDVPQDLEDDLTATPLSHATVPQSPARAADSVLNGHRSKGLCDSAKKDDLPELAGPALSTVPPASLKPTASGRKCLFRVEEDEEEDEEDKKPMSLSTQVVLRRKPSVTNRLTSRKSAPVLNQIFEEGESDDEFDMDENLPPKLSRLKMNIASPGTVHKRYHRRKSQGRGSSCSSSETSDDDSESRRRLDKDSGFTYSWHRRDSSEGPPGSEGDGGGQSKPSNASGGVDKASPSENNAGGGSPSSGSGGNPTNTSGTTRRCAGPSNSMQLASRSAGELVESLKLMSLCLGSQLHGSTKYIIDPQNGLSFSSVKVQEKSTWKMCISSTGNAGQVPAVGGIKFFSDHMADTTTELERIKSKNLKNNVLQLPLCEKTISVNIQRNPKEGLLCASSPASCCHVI

[3] = target: T3, Serine/threonine-protein kinase PLK4 (Homo sapiens) (UniProt O00444); test: Inhibition of human recombinant PLK4 at 40 nM related to control ULK1
T3 sequence (whole entry): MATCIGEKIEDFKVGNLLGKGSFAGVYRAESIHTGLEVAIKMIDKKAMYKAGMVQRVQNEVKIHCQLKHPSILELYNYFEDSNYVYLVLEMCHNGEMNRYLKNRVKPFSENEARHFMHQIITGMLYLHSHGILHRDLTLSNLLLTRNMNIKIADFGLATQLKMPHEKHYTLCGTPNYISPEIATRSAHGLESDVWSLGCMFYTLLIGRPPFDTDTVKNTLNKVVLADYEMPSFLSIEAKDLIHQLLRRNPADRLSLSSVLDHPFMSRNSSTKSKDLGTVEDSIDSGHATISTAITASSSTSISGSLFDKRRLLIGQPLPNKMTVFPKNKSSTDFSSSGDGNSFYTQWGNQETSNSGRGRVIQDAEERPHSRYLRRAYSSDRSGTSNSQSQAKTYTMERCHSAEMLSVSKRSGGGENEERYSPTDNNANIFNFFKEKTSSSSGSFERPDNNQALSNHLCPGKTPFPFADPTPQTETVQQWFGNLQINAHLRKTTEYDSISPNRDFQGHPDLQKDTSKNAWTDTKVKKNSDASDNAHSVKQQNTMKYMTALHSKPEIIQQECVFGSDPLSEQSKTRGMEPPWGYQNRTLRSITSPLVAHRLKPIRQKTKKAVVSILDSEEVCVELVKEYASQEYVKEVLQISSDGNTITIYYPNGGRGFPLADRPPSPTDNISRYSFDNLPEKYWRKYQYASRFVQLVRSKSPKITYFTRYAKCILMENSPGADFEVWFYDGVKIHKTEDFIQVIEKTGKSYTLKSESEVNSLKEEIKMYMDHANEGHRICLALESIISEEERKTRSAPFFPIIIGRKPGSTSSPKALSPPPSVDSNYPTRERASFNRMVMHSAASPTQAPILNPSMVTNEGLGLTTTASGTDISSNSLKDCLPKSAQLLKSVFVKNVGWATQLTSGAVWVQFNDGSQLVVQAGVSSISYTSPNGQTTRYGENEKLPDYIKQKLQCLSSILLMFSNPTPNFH

[4] = target: Serine/threonine-protein kinase/endoribonuclease IRE1 (Homo sapiens) (UniProt O75460); test: Inhibition of human recombinant IRE1 at 15 nM related to control ULK1
[5] = target: Ephrin type-A receptor 4 (Homo sapiens) (UniProt P54764); test: Inhibition of human recombinant EphA4 at 15 nM related to control ULK1
[6] = target: Homeodomain-interacting protein kinase 2 (Homo sapiens) (UniProt Q9H2X6); test: Inhibition of human recombinant HIPK2 at 500 nM related to control ULK1
[7] = target: Serine/threonine-protein kinase PAK 5 (Homo sapiens) (UniProt Q9P286); test: Inhibition of human recombinant PAK5 at 500 nM related to control ULK1
[8] = target: Serine/threonine-protein kinase PAK 2 (Homo sapiens) (UniProt Q13177); test: Inhibition of human recombinant PAK2 at 500 nM related to control ULK1
[9] = target: ALK tyrosine kinase receptor (Homo sapiens) (UniProt Q9UM73); test: Inhibition of human recombinant ALK at 500 nM related to control ULK1
Summary of the method: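 Panel of 327 recombinant human kinases, each assayed in vitro by radiometric activity assay in duplicate at a single inhibitor concentration per compound, chosen with reference to its ULK1 inhibition. Activity remaining was expressed as percent of vehicle control, and percent inhibition was calculated as 100 minus percent activity remaining.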

Serine/threonine-protein kinase PAK 5 (Homo sapiens), sequence (Q9P286 whole entry, looked up): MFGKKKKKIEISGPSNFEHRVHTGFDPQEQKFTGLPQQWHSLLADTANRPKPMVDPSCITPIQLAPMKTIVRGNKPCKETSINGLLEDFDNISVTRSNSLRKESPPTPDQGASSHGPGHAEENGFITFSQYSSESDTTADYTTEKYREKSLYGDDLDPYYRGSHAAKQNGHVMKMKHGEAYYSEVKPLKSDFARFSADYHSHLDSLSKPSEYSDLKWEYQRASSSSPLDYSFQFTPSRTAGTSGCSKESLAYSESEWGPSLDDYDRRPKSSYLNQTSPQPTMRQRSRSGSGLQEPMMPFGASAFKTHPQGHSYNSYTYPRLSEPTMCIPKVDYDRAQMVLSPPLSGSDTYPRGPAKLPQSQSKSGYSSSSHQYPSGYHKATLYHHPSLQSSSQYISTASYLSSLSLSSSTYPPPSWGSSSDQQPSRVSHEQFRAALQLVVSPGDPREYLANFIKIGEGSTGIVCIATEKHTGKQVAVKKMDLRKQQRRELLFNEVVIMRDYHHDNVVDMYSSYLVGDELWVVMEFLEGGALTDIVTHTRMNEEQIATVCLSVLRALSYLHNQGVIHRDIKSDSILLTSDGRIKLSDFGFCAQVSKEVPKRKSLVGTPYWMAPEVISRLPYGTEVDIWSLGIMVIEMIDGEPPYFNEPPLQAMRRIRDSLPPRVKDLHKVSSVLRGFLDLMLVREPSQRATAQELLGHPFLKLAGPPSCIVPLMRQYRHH
Serine/threonine-protein kinase PAK 2 (Homo sapiens), sequence (Q13177 whole entry): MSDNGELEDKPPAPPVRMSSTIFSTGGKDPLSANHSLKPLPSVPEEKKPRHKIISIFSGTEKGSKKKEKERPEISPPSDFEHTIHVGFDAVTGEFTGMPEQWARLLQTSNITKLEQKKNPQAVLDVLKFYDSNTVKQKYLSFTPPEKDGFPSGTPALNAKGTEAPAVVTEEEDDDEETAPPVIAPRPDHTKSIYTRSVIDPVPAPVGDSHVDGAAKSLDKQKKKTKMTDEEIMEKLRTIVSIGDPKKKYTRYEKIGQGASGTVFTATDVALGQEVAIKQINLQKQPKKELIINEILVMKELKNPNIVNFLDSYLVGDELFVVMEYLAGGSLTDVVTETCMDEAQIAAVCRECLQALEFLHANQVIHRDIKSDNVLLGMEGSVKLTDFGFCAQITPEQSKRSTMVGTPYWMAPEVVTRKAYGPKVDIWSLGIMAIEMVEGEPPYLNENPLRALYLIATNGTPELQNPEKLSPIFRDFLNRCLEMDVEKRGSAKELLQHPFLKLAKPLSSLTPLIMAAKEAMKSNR
Homeodomain-interacting protein kinase 2 (Homo sapiens), sequence (Q9H2X6 whole entry, looked up): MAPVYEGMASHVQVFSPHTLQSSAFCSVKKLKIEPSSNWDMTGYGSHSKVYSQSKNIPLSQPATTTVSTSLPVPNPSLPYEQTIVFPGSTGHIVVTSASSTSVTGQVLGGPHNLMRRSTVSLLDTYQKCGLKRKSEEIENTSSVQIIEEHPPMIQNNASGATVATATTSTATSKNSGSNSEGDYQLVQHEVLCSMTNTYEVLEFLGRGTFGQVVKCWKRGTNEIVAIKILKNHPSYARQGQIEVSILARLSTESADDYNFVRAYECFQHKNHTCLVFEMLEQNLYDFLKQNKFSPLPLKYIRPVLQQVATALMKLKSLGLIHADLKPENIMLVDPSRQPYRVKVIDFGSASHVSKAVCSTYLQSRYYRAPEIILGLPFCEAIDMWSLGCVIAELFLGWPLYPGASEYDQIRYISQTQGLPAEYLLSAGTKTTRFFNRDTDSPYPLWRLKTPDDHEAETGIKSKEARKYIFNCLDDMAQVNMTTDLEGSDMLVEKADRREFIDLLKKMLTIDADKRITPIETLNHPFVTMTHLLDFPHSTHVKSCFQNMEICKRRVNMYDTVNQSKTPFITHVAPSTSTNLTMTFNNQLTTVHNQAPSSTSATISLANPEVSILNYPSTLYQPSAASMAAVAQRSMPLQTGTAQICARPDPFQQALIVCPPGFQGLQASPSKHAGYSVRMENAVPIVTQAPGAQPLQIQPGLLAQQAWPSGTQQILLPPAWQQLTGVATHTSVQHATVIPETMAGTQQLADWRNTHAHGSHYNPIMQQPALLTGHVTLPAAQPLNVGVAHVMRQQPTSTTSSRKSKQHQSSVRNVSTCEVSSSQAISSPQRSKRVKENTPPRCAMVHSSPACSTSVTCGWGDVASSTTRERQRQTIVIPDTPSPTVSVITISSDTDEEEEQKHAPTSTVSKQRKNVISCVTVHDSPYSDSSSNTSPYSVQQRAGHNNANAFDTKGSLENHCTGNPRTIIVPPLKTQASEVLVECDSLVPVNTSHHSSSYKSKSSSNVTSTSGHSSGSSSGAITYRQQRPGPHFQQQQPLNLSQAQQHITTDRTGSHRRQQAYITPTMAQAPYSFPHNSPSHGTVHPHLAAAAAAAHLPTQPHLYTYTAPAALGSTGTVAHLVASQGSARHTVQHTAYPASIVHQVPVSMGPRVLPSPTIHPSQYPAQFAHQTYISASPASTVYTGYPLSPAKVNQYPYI
Serine/threonine-protein kinase/endoribonuclease IRE1 (Homo sapiens), sequence (O75460 19-977 limits assumed): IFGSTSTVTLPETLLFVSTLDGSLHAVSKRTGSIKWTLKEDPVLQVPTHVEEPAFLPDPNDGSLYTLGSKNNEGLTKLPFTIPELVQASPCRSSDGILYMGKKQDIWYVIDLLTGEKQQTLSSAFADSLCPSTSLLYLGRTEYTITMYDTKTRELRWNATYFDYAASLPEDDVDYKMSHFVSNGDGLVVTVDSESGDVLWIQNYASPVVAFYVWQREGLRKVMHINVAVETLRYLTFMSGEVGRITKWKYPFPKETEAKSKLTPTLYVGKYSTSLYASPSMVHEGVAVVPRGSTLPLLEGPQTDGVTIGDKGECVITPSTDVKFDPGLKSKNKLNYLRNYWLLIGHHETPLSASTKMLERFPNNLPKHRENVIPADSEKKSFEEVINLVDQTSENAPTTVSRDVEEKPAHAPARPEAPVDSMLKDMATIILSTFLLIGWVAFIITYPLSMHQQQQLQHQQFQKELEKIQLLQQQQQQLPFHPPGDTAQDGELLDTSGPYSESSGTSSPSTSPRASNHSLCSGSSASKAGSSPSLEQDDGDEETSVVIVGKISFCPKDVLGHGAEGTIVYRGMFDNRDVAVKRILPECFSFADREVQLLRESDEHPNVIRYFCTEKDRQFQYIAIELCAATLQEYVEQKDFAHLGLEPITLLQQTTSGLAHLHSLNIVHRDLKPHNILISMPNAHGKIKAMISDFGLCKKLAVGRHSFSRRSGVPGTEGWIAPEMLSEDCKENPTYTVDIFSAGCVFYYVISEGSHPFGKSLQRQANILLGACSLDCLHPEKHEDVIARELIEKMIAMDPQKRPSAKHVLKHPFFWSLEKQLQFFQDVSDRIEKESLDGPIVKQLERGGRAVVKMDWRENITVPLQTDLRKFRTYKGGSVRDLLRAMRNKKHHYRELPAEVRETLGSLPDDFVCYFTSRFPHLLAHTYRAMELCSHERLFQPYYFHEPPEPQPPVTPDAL
Ephrin type-A receptor 4 (Homo sapiens), sequence (P54764 whole entry): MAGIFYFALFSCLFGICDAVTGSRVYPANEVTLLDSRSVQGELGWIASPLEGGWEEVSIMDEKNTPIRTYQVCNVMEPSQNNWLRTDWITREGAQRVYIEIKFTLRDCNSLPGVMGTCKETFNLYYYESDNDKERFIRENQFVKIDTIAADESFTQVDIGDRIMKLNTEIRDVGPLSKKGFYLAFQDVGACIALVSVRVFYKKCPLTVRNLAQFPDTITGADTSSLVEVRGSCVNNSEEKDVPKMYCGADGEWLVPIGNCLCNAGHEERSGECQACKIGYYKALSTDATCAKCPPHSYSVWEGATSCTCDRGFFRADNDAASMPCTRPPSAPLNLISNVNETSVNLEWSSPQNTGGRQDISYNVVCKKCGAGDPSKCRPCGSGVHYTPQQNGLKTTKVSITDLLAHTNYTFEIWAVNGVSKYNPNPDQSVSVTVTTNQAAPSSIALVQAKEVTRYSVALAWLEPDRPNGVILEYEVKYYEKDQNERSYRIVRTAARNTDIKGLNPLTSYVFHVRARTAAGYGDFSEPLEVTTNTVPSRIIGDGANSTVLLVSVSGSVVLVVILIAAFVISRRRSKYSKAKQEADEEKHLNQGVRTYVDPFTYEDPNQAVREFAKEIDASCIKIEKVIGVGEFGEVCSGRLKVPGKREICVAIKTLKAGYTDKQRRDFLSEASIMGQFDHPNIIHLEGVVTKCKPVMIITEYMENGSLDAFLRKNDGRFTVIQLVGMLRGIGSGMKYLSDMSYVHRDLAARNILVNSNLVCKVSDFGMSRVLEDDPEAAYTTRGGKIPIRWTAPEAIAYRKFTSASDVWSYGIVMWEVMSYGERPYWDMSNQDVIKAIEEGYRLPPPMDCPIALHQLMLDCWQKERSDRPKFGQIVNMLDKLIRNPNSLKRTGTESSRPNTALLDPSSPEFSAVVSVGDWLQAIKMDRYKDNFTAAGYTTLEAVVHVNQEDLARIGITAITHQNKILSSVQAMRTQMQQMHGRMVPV

O=C(N[C@@H](C1CC1)C(F)(F)F)c1cc(-c2cnn3cc(-c4ccc(F)cc4)cnc23)cs1
fold change (FC) [1]: 0.16
fold change (FC) [2]: 0
fold change (FC) [3]: 0.1

CC(C)[C@H](NC(=O)c1cc(-c2cnn3cc(-c4ccc(OCCN5CCCCC5)cc4)cnc23)cs1)C(F)(F)F
fold change (FC) [4]: 0
fold change (FC) [5]: 0

CNC(=O)c1ccccc1Oc1nc(Nc2cc(OC)c(OC)c(OC)c2)ncc1Br
fold change (FC) [6]: 0
fold change (FC) [7]: 0.07
fold change (FC) [8]: 0.19
fold change (FC) [9]: 0
